# Results gathered from unrelated publications.
# Each line is one published result; the experiments were not run side by side.
# Target: Ephrin type-A receptor 3 (EPHA3, Homo sapiens, UniProt P29320)
# One construct used (P29320 1-983): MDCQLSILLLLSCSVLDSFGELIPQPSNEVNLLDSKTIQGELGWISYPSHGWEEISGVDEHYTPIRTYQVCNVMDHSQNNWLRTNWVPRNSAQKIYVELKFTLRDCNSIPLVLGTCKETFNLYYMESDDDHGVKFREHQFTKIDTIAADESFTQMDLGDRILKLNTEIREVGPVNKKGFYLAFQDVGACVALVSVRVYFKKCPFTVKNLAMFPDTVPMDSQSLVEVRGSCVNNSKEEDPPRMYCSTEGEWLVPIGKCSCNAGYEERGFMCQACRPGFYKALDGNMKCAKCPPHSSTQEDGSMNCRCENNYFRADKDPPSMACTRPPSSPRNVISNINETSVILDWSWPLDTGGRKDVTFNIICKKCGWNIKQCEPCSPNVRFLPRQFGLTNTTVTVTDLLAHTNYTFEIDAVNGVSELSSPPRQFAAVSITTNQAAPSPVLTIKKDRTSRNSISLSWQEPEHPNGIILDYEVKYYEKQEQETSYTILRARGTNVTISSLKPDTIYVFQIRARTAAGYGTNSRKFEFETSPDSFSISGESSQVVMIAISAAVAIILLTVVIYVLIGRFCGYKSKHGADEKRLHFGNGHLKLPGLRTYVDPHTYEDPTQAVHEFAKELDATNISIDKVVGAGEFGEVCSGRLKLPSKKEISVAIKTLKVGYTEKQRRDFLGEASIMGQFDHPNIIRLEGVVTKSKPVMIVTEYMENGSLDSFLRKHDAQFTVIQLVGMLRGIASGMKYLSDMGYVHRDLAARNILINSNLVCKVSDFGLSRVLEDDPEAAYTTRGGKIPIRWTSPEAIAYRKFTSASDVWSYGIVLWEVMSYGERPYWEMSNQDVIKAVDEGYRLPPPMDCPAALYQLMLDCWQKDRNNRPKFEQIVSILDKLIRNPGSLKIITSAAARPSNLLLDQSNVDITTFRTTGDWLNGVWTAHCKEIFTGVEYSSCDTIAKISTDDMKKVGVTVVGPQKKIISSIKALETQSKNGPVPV
Structure (SMILES),observed,action,method,tested at,quantity,result
CNC(=O)c1cc2c(Oc3ccc(NC(=O)C4(C(=O)Nc5ccc(F)cc5)CC4)cc3)ccnc2cc1OC,enzyme activity,inhibitor,radiometric,1 µM,inhibition,95%
COc1cc(Cl)c(C(=O)N[C@@H](CN[C@H]2CC[C@@H](N)CC2)Cc2ccc(C#N)cc2)cc1-c1ccc(CN[C@H](C)c2ccc(C)cc2)o1,enzyme activity,inhibitor,,1 µM,remaining activity,69%
CC(C)(C)c1nc2c(s1)c1nc(N)ncc1c1ccc(NS(=O)(=O)c3c(F)cccc3F)c(F)c12,enzyme activity,inhibitor,radiometric,1 µM,remaining activity,92%
Cc1noc([C@H]2C[C@@H](c3ccc(C(F)(F)F)cc3)CN(C(=O)N3CCS(=O)(=O)C3)C2)n1,cell-free assay,,competition with immobilised ligand,1 µM,remaining binding,100%
CCCS(=O)(=O)Nc1ccc(F)c(C(=O)c2c[nH]c3ncc(-c4ccc(Cl)cc4)cc23)c1F,enzyme activity,inhibitor,,1 µM,inhibition,< 10%
CNC(=O)c1cc(Oc2ccc(NC(=O)Nc3ccc(Cl)c(C(F)(F)F)c3)cc2)ccn1,enzyme activity,inhibitor,,10 µM,inhibition,95%
O=C1NC(=O)c2cc(Nc3ccc(F)cc3)c(Nc3ccc(F)cc3)cc21,cell-free assay,,,0.5 µM,remaining signal,96.6%
O=C(NCCCC1CCCCC1)c1ccc(CNC(=O)c2cnn(-c3ccccc3)c2C(F)(F)F)cc1,cell-free assay,,competition with immobilised ligand,0.1 µM,remaining binding,91%
CCN(CC)c1ccc(C2=NNC(=O)CC2C)cc1[N+](=O)[O-] (stereo not drawn),enzyme activity,inhibitor,,10 µM,remaining activity,100%
CN(c1nccc(-c2cnn3ncccc23)n1)C1CC1,binding,,,1 µM,remaining binding,100%
CSc1nc(C)c(-c2ccnc(Nc3ccc(N4CCOCC4)cc3)c2)[nH]1,cell-free assay,inhibitor,,10 µM,inhibition,-6.3%
Nc1nc(Nc2ccc(S(N)(=O)=O)cc2)nn1C(=O)c1c(F)cccc1F,cell-free assay,,,0.5 µM,remaining signal,107%
Cc1nc(N2CC[C@@H](O)C2)ncc1-c1cc(C(F)(F)F)cc2[nH]ncc12,cell-free assay,,competition with immobilised ligand,1 µM,remaining binding,94%
Cc1ccc(C(=O)Nc2ccc(CN3CCN(C)CC3)c(C(F)(F)F)c2)cc1C#Cc1cnc2cccnn12,cell-free assay,,,23.5 nM,remaining signal,7.3%
C#Cc1cccc(Nc2ncnc3cc(OCCOC)c(OCCOC)cc23)c1,cell-free assay,,,0.5 µM,remaining signal,93.2%
Cc1ccc(Nc2nccc(N(C)c3ccc4c(C)n(C)nc4c3)n2)cc1S(N)(=O)=O,enzyme activity,inhibitor,,10 µM,inhibition,30%
COc1ccc2c(c1)O[C@@H](c1ccc(OC)c(OC)c1)C[C@H]2NC(=O)C1(c2ccc3c(c2)OC(F)(F)O3)CC1,cell-free assay,,competition with immobilised ligand,1 µM,remaining binding,91%
Cc1ccc(NC(=O)c2ccc(C)c(C(F)(F)F)c2)cc1C#Cc1nn(C2CCC(O)CC2)c2ncnc(N)c12 (stereo not drawn),cell-free assay,,,10 µM,remaining signal,3%
CCc1ccccc1C(=O)Nc1n[nH]c2c(C)c(F)c(C3C(C#N)=C(C)N(C)C(C)=C3C#N)cc12,cell-free assay,,competition with immobilised ligand,1 µM,remaining binding,100%
CN(C)C1CCN(CC#Cc2nn(C3CCCC3)c3nc(NCc4ccccc4)ncc23)C1 (stereo not drawn),enzyme activity,inhibitor,FRET,1 µM,inhibition,-9%
O=C(NC[C@@H]1[C@H]2CN(C(=O)OCc3cc(C(F)(F)F)cc(C(F)(F)F)c3)C[C@@H]12)c1ccc2[nH]nnc2c1,cell-free assay,,competition with immobilised ligand,1 µM,remaining binding,100%
Nc1ncnc2occ(-c3ccc(NC(=O)Nc4cc(C(F)(F)F)ccc4F)cc3)c12,cell-free assay,,,20 µM,remaining signal,16%
COc1cc2ncnc(Nc3ccc(F)c(Cl)c3)c2cc1OCCCN1CCOCC1,cell-free assay,,,0.5 µM,remaining signal,94.4%
CCCCN(CCCC)C(=O)CN1C[C@@H](c2cc(OC)c3c(c2)OCO3)[C@H](C(=O)O)[C@H]1CC(C)(C)CCC,cell-free assay,,competition with immobilised ligand,1 µM,remaining binding,95.3%
